Assay results: ChEMBL document CHEMBL3808334, “Synthesis and in vitro evaluation of novel triazine analogues as anticancer agents and their interaction studies with bovine serum albumin” (Eur J Med Chem, 2016)

How the values were obtained:
Format in all cases: functional
[1] = Growth inhibition of human DU145 cells assessed as cell growth at 10^-4 M incubated for 48 hrs by sulforhodamine B assay; details: DU-145, 48 h, read-out: Activity
How it was run: (§1)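 Cells seeded at 5,000–40,000/well according to doubling time and preincubated 24 h at 37 °C, 5% CO2. Time-zero plates were TCA-fixed. DMSO concentrate was diluted in medium with 50 µg/ml gentamicin to give five concentrations (10-fold or ½ log steps), then exposed 48 h. Cells were TCA-fixed, stained with 0.4% SRB and read at 515 nm. Percent growth was taken against time-zero and control; GI50, TGI and LC50 derived.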

NCI-H23 [2] = experiment: Growth inhibition of human NCI-H23 cells assessed as cell growth at 10^-7 M incubated for 48 hrs by sulforhodamine B assay; details: NCI-H23, 48 h, read-out: Activity
[3] = Growth inhibition of human HL-60(TB) cells assessed as cell growth at 10^-5 M incubated for 48 hrs by sulforhodamine B assay; details: HL-60, 48 h, read-out: Activity
How it was run: (§2)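 Cells plated at 5,000–40,000/well according to doubling time and preincubated 24 h at 37 °C, 5% CO₂, with time-zero plates TCA-fixed. Drugs were kept as DMSO concentrates at 400× the top concentration and diluted in medium with 50 µg/ml gentamicin. Five 10-fold or ½-log dilutions were run for 48 h, followed by SRB staining and A515. Percent growth = (Ti−Tz)/(C−Tz)×100, or (Ti−Tz)/Tz×100 when Ti<Tz.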

[4] = Growth inhibition of human Hs 578T cells assessed as cell growth at 10^-8 M incubated for 48 hrs by sulforhodamine B assay; details: read-out: Activity
[5] = Growth inhibition of human HCT116 cells incubated for 48 hrs by sulforhodamine B assay; details: HCT-116, 48 h; how it was run: as §1
NCI-H23 [6] = experiment: Growth inhibition of human NCI-H23 cells assessed as cell growth at 10^-5 M incubated for 48 hrs by sulforhodamine B assay; details: NCI-H23, 48 h, read-out: Activity
T47D = experiment: Growth inhibition of human T47D cells assessed as cell growth at 10^-5 M incubated for 48 hrs by sulforhodamine B assay; details: read-out: Activity
[7] = Growth inhibition of human UACC62 cells assessed as cell growth at 10^-7 M incubated for 48 hrs by sulforhodamine B assay; details: UACC-62, 48 h, read-out: Activity
[8] = Growth inhibition of human LOXIMVI cells assessed as cell growth at 10^-6 M incubated for 48 hrs by sulforhodamine B assay; details: LOX IMVI, read-out: Activity
NCI-H322M = experiment: Growth inhibition of human NCI-H322M cells assessed as cell growth at 10^-4 M incubated for 48 hrs by sulforhodamine B assay; details: read-out: Activity
[9] = Growth inhibition of human SKOV3 cells assessed as cell growth at 10^-5 M incubated for 48 hrs by sulforhodamine B assay; details: SK-OV-3, 48 h, read-out: Activity
[10] = Growth inhibition of human DU145 cells assessed as cell growth at 10^-5 M incubated for 48 hrs by sulforhodamine B assay; details: DU-145, 48 h, read-out: Activity; how it was run: as §1
SK-MEL-2 [11] = experiment: Growth inhibition of human SK-MEL-2 cells assessed as cell growth at 10^-6 M incubated for 48 hrs by sulforhodamine B assay; details: SK-MEL-2, 48 h, read-out: Activity
MDA-MB-435 = experiment: Growth inhibition of human MDA-MB-435 cells assessed as cell growth at 10^-4 M incubated for 48 hrs by sulforhodamine B assay; details: MDA-MB-435, 48 h, read-out: Activity
[12] = Growth inhibition of human HL-60(TB) cells assessed as cell growth at 10^-7 M incubated for 48 hrs by sulforhodamine B assay; details: HL-60, 48 h, read-out: Activity; how it was run: as §2
[13] = Growth inhibition of human HCC2998 cells assessed as cell growth at 10^-6 M incubated for 48 hrs by sulforhodamine B assay; details: HCC 2998, 48 h, read-out: Activity; how it was run: as §1
[14] = Growth inhibition of human SF295 cells assessed as cell growth at 10^-6 M incubated for 48 hrs by sulforhodamine B assay; details: SF-295, 48 h, read-out: Activity
[15] = Growth inhibition of human DU145 cells assessed as cell growth at 10^-6 M incubated for 48 hrs by sulforhodamine B assay; details: DU-145, 48 h, read-out: Activity; how it was run: as §1
[16] = Growth inhibition of human SF295 cells incubated for 48 hrs by sulforhodamine B assay; details: SF-295, 48 h
How it was run: (§3)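 Cells were plated at 5,000–40,000 per well according to doubling time and preincubated 24 h at 37 °C in 5% CO2; time-zero plates were then TCA-fixed. Five concentrations (10-fold or ½-log dilutions, DMSO stock) were incubated 48 h. Cells were TCA-fixed, stained with 0.4% SRB and read at 515 nm. GI50 was taken where [(Ti−Tz)/(C−Tz)]×100 = 50.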

SK-MEL-2 [17] = experiment: Growth inhibition of human SK-MEL-2 cells assessed as cell growth at 10^-5 M incubated for 48 hrs by sulforhodamine B assay; details: SK-MEL-2, 48 h, read-out: Activity
[18] = Growth inhibition of human UO31 cells assessed as cell growth at 10^-8 M incubated for 48 hrs by sulforhodamine B assay; details: UO-31, 48 h, read-out: Activity
786-0 [19] = experiment: Growth inhibition of human 786-0 cells assessed as cell growth at 10^-8 M incubated for 48 hrs by sulforhodamine B assay; details: 786-0, 48 h, read-out: Activity
How it was run: (§4)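 Five-dose assay: five concentrations from 10-fold or ½-log serial dilutions. Cells are plated at 5,000–40,000 per well according to doubling time, grown 24 h, then exposed 48 h at 37 °C, 5% CO₂. Fixed with cold 50% TCA (final addition) for 60 min at 4 °C and stained with 0.4% SRB in 1% acetic acid. Bound dye is solubilized in 10 mM Tris base and read at 515 nm. GI₅₀ is where [(Ti−Tz)/(C−Tz)]×100 = 50, with a time-zero plate as Tz.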

SR = experiment: Growth inhibition of human SR cells assessed as cell growth at 10^-4 M incubated for 48 hrs by sulforhodamine B assay; details: read-out: Activity
[20] = Growth inhibition of human OVCAR8 cells incubated for 48 hrs by sulforhodamine B assay; details: OVCAR-8, 48 h; how it was run: as §3
U-251 = experiment: Growth inhibition of human U251 cells assessed as cell growth at 10^-4 M incubated for 48 hrs by sulforhodamine B assay; details: U-251, 48 h, read-out: Activity
786-0 [21] = experiment: Growth inhibition of human 786-0 cells assessed as cell growth at 10^-6 M incubated for 48 hrs by sulforhodamine B assay; details: 786-0, 48 h, read-out: Activity; how it was run: as §4
[22] = read-out: LC50 (the source's name)
[23] = read-out: pLC50 (the source's name) (converted)

Clc1ccc(-c2nc(Nc3ccc(-c4nc5ccccc5[nH]4)cc3)nc(N3CCOCC3)n2)cc1
growth at 100 µM [1]: -63% | growth at 0.1 µM (NCI-H23 [2]): 92% | growth at 10 µM [3]: -71% | growth at 0.01 µM [4]: 90% | GI50 ([5]; read-out: GI50): 177 nM | TGI ([5]; read-out: TGI): 346 nM | GI50 ([5]; read-out: pGI50 (converted)): 178 nM | TGI ([5]; read-out: pTGI (converted)): 347 nM | growth at 10 µM (NCI-H23 [6]): -66% | growth at 10 µM (T47D): -62% | growth at 0.1 µM [7]: 93% | growth at 1 µM [8]: -64% | growth at 100 µM (NCI-H322M): -22% | growth at 10 µM [9]: -96% | growth at 10 µM [10]: -93% | growth at 1 µM (SK-MEL-2 [11]): 97% | growth at 100 µM (MDA-MB-435): -49% | growth at 0.1 µM [12]: 90% | growth at 1 µM [13]: 15% | growth at 1 µM [14]: 77% | growth at 1 µM [15]: 26% | GI50 ([16]; read-out: GI50): 1470 nM | TGI ([16]; read-out: TGI): 2.99 µM | GI50 ([16]; read-out: pGI50 (converted)): 1480 nM | TGI ([16]; read-out: pTGI (converted)): 3.02 µM | growth at 10 µM (SK-MEL-2 [17]): -87% | growth at 0.01 µM [18]: 79% | growth at 0.01 µM (786-0 [19]): 99% | growth at 100 µM (SR): 5% | GI50 ([20]; read-out: GI50): 1120 nM | CC50 [20, 22]: 6.09 µM | TGI ([20]; read-out: TGI): 2.61 µM | GI50 ([20]; read-out: pGI50 (converted)): 1120 nM | CC50 [20, 23]: 6.03 µM | TGI ([20]; read-out: pTGI (converted)): 2.63 µM | growth at 100 µM (U-251): -44% | growth at 1 µM (786-0 [21]): -78%

c1ccc2[nH]c(-c3ccc(Nc4nc(N5CCCCC5)nc(N5CCOCC5)n4)cc3)nc2c1
growth at 100 µM [1]: 8% | growth at 0.1 µM (NCI-H23 [2]): 93% | growth at 10 µM [3]: -31% | growth at 0.01 µM [4]: 96% | GI50 ([5]; read-out: GI50): 1910 nM | CC50 [5, 22]: 7.88 µM | TGI ([5]; read-out: TGI): 3870 nM | GI50 ([5]; read-out: pGI50 (converted)): 1910 nM | CC50 [5, 23]: 7.94 µM | TGI ([5]; read-out: pTGI (converted)): 3890 nM | growth at 10 µM (NCI-H23 [6]): 6% | growth at 10 µM (T47D): -46% | growth at 0.1 µM [7]: 96% | growth at 1 µM [8]: 89% | growth at 100 µM (NCI-H322M): 10% | growth at 10 µM [9]: -37% | growth at 10 µM [10]: 23% | growth at 1 µM (SK-MEL-2 [11]): 101% | growth at 100 µM (MDA-MB-435): -29% | growth at 0.1 µM [12]: 100% | growth at 1 µM [13]: 105% | growth at 1 µM [14]: 84% | growth at 1 µM [15]: 96% | GI50 ([16]; read-out: GI50): 1850 nM | CC50 [16, 22]: 34.6 µM | TGI ([16]; read-out: TGI): 4.6 µM | GI50 ([16]; read-out: pGI50 (converted)): 1860 nM | CC50 [16, 23]: 34.7 µM | TGI ([16]; read-out: pTGI (converted)): 4.57 µM | growth at 10 µM (SK-MEL-2 [17]): -38% | growth at 0.01 µM [18]: 85% | growth at 0.01 µM (786-0 [19]): 99% | growth at 100 µM (SR): -11% | GI50 ([20]; read-out: GI50): 3240 nM | CC50 [20, 22]: > 100 µM | TGI ([20]; read-out: TGI): 14.3 µM | GI50 ([20]; read-out: pGI50 (converted)): 3240 nM | CC50 [20, 23]: > 100 µM | TGI ([20]; read-out: pTGI (converted)): 14.1 µM | growth at 100 µM (U-251): -56% | growth at 1 µM (786-0 [21]): 79%
